Data reported in the EternaBench riboswitch data.

Test system: MS2 coat protein
Assay: apparent Kd, MS2 coat protein; higher = weaker binding; RNA-MaP array; FMN 200 µM where present
Procedure, shortened: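 On Illumina sequencing-chip clusters, designs were transcribed by stalled E. coli RNA polymerase and titrated with SNAP-549-labelled MS2 coat protein (0.7 or 1.5 nM, doubling to 3 µM), without and then with constant ligand, in 100 mM Tris-HCl pH 7.5, 80 mM KCl, 4 mM MgCl2, BSA, DTT, yeast tRNA and Tween-20. Apparent Kd is the median of filtered per-cluster curve fits to green signal normalised to red-channel RNA signal and control-cluster median Fmax.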

[1] = designed as: ON switch for flavin mononucleotide, no ligand
[2] = ligand present: flavin mononucleotide, designed as: ON switch for flavin mononucleotide
[3] = designed as: OFF switch for flavin mononucleotide, no ligand
[4] = ligand present: flavin mononucleotide, designed as: OFF switch for flavin mononucleotide

Sequence | apparent Kd [1] [nM] | apparent Kd [2] [nM] | apparent Kd [3] [nM] | apparent Kd [4] [nM]
ACAUGAGGAUCACCCAUGUGAACAUAGGAUAUUGGUGAUCAGGCAUGUUAUACAGGAUAUGUCUGCGAGAAGGAUGCACGUUGC | 567 | 341 | – | –
ACAUGAGGAUCACCCAUGUGAUGAUCUCCCAUGUUAUAUUUCAGAAGGCUCGCGUGUUUGAUGAGAGAGGAUAUGGAAUAUACG | – | – | 325 | 272
ACAUGAGGAUCACCCAUGUGGAGUGAAGAAGGUGGUUACUUAUGACUCUCCCAUGUACAUAGGACUGAGGAUAUUCUAAUAAUU | 88.5 | 81.7 | – | –
ACAUGAGGAUCACCCAUGUUAAACGAGGAUAUAUGACUGCACAUGAGGUUCACCCAUGUUCUACCGUAGAAGGUGUAAAUAAUU | 68.5 | 70.6 | – | –
ACAUGUAAUGCAGGAUAUUUUACACAUGAGGAUCACCCAUGUGACCAGAGGAAUUGCUAUGAGUAAAAGAAGGGUAUGUACAUG | – | – | 72.3 | 86.4
ACAUGUCGUGAGAAGGACGGCGUGCAUAGCGCCGUAGGAUAUCAAGACAUGAGGAUCACCCAUGUACGCGUGUCCCGCCGUGCU | – | – | 38.7 | 303
ACAUUUAAUACAGGAUAUGUUAGUAUACAGUAGAUUGGUUAUUACACAACAACAGAAGGGUAGAACAUGAGGAUCACCCAUGUA | 85.1 | 55.3 | – | –
ACAUUUAUAUCAGGAUAUACAAUACAAUGAUUAGUAGAAGGGAUUAUUACAUGAGGAUCACCCAUGUCAUGUGUCAUAAUAACC | – | – | 27.6 | 24.1
ACCAGUGCAUGAGGAUAUCACAUCGGUAUCCUCCAGUGCGGCGUUCGACAUGAGGAUCACCCAUGUGAGAAGGCAUGAACUCGG | – | – | 15.6 | 18.6
ACCUUACAUGAGGAUCACCCAUGUUAGGAUAUCUCGCUUGCGCAAUCACAACGCAAGCAGAGAAGGGACGCGGG | – | – | 29.1 | 33.4
ACCUUACAUGAGGAUCACCCAUGUUAGGAUAUCUCGCUUUCGCUGUCACAGCGCAAGCAGAGAAGGGACACGGG | – | – | 33.9 | 64.5
ACGAAGACACAAAUGUUCCACGGUGCAGAAGGGUCCCUCACAUGAGGAUCACCCAUGUAACUCGGACAGGAUAUGCUCUUGGGA | 47.4 | 5.86 | – | –
ACGAGGUCAGGAUAUACGGAGAGAGGGAGUUGGUUAGGGUAACAUGAGGAUCACCCAUGUAGAAGGGACUAGGG | – | – | 48.6 | 40.3
ACGAGUAAAGCAGGAUAUCUAUUGUCUCUGUAACAUGAGGAUCACCCAUGUAGAGAAGGGCUUAGUCAUACACUUCGAAGUUGC | – | – | 9.78 | 9.77
ACGAUUCACUCAGGAUAUGUAUCACCUCGUUACCAACAUGAGGAUCACCCAUGUCCGUGGCUCGGACAGAAGGGAGAAGAAUCG | 733 | 220 | – | –
ACGCAACAUGAGGAUCACCCAUGUGAGGAUAUGUAAAUAGUAAACAAAUAGGAAAUGAACAGAAGGCACACCGG | – | – | 33.8 | 46
ACGCCAAUCGAGAAGGGCCCAUGUGCUACGUCGGCAGGAUAUCGACAUGAGGAUCACCCAUGUUGGCGAUCCUUUUUGGCUAAC | – | – | 147 | 212
ACGCCCUGAGGAUAUCUUUUCCCGUACAUGAGGAUCACCCAUGUUUUCCUCCGGGCUUCGAGAGAAGGCAGGCCCA | – | – | 22.3 | 41.2
ACGCCCUGAGGAUAUCUUUUCCCGUACAUGAGGAUCACCCAUGUUUUCCUCCGUGCUUCGAGAGAAGGCAGGCCCA | – | – | 807 | 436
ACGGAGACACAAAUGUUCCACGGUGCAGAAGGGUCCCUCACAUGAGGAUCACCCAUGUAACUCGGACAGGAUAUGCUCCUGGGA | 135 | 9.78 | – | –
ACGGCAAUCACAGGAUAUGGUUACAUGAGGAUCACCCAUGUCUAGGGUCUAAUUAGGUAUAACUACCAGAAGGGUGAAGGCCUA | – | – | 97.1 | 80.1
ACGGCAGUCGAAGGAUAUGGUUACAUGAGGAUCACCCAUGUCUAGGUUCUUAAAUAGUAUAAUUUCCAGAAGGUCGAAGGCCUA | – | – | 29.4 | 35.5
ACGUAUCGUGUAGGAUAUGACCCAGGAAACUGGUCAGAAGGACAUGAGGAUCACCCAUGUAGAGUAUGUUAGGAUGACGUAUGC | – | – | 42.5 | 305
ACGUGACGGUGCGCGAGCGGACGGAGAAGGCAGACAUGAGGAUCACCCAUGUGAGCCUGCUAUUCUGAGGAUAUCCGUCCACAC | – | – | 30.4 | 167
ACGUUGUCAGGAUAUCGUUAAUUUAGUUGUUUGUAUUAGUUCGAGAAGGGACAUGAGGAUCACCCAUGUUUGCU | – | – | 24.4 | 27.1
ACUAAACGAGGAUAUACUGACAGGCCUCAAACAUACAUCAAACAUGAGGAUCACCCAUGUAGAAGGCGUAAACU | – | – | 34.5 | 25.1
ACUACUUACUAGGAUAUCAGAGUCGAAAGACUCUGAGAAGGAGUAACAUGAGGAUCACCCAUGUGUCCUAUAGU | – | – | 17.9 | 29.4
ACUACUUAGUGAGGAUAUACAUAAUUUAUAACUGUAGAAGGCACAAACCUCAAUACAUGAGGAUCACCCAUGUUAUAUAUCUAA | – | – | 62.6 | 64.3

Sequence | apparent Kd [1] [nM] | apparent Kd [2] [nM] | apparent Kd [3] [nM] | apparent Kd [4] [nM]
ACUAGAUGAGGAUAUGCACAUUUUAGUGUUCCUCUAGAUUAACAUGAGGAUCACCCAUGUAGAAGGCGUCAUUA | – | – | 68 | 76.6
ACUAGAUGAGGAUAUGCAUAUUUUCGUGUUCUUCUAGGUUAACAUGAGGAUCACCCAUGUAGAAGGCGUCUGGA | – | – | 19.6 | 37.7
ACUAUACGAGGAUAUACUGACGGGCCUCAGGCAUACAUCAAACAUGAGGAUCACCCAUGUAGAAGGCGUAUACU | – | – | 79.4 | 29.2
ACUGUUUGACUCCUCUUAUACAUGAGGAUCACCCAUGUUAUCGAGGAUAUGCAUUAGAGUGUUUAGCAGAAGGCGAUGUAAUUG | – | – | 6.72 | 14.4
ACUUCACAUGAGGAUCACCCAUGUCAGGCCGGACUAGGAUAUUAUCAUGCAGCGUGACCGUGAGAAGGAGUUGGAU | 110 | 114 | – | –
ACUUCUAAGCAGAAGGCAGUCAUAGUAUUCGUCAUGUAGACAUGAGGAUCACCCAUGUAUAGUACUGAGGAUAUGCUUGGAUAG | – | – | 24 | 24.4
ACUUGUAAGCAGAAGGCAGUCAUUGUAUUCGUCAUGUAGACAUGAGGAUCACCCAUGUAUAGUACUGAGGAUAUGCAUCGAUAG | – | – | 7.88 | 17.2
AGAAAACAUGAGGAUCACCCAUGUGAGGAUAUCGAUGUCCAAAAAAAAGUGCGGGACUCGAGAAGGCACUUGGA | – | – | 28.6 | 37.6
AGAAAACGAGGAUAUACGUGCAUAUUCUCGCCCAAUGGGCAACAUGAGGAUCACCCAUGUAGAAGGCGUAAAGA | – | – | 37.4 | 71.7
AGAAACUACGAGAAGGACAUAUGACUAAGACUAAACAUGAGGAUCACCCAUGUAGGAUAUCGUAGUUUCAGGAUCGUGAGAUCA | – | – | 5.75 | 7.87
AGAAACUACGAGAAGGACAUAUGAUUAAGACGAAACAUGAGGAUCACCCAUGUAGGAUAUCGUAGUUUCAGGAUCGUGAGAUCA | – | – | 7.21 | 17.8
AGAAACUACGAGAAGGACAUGUGAACCUUCAAUUACAUGAGGAUCACCCAUGUAGGAUAUCGUAGUUUCAGGAUCGUGAGAUCA | – | – | 16.7 | 115
AGAAACUACGAGAAGGACAUGUGGUCCAAAACAAACAUGAGGAUCACCCAUGUAGGAUAUCGUAGUUUCAGGAUCGUGAGAUCA | – | – | 284 | 61.8
AGAAAGAAGCAAGGAUAUUGUAAGGUUAAUGUACAAGAAGGUGCUGUUUAUGUCUCUUAACAUGAGGAUCACCCAUGUUUUGGU | 19.2 | 18.8 | – | –
AGAAAGGCAGGAUAUACAUGAGGAUCACCCAUGUUAAGAAAGUGCGAAAGCACAAGAAGUAGAAGGGCCAAGAA | – | – | 23 | 21.6
AGAAAUAAAAAUGAGGAUAUGCAAAAGAAAACAUGAGGAUCACCCAUGUAAAAGAAAAUAAAUGGGCAGAAGGCAUGAAAUAAAGA | 136 | 44.9 | – | –
AGAACAUGAGGAUCACCCAUGUGAAGGUCGGUGUAUAAGGGUGAGGAUAUGCUUAAAAUAAGGAAGCAGAAGGUGCUUGGUGCA | 155 | 145 | – | –
AGAAUAAACCAGAAGGCCGAGAUACAUGAGGAUCACCCAUGUAUACUUUGGAGGAUAUGGAUGAUUCAAGUGCGUUUCGUAGCA | 3.98 | 3.36 | – | –
AGACAUGUCCGAGGAUAUCUGGAAACAUUUUCAAGAGAAGGCGGACAUGAGGAUCACCCAUGUCUCUCCUCAUCAAAUCCAAGU | – | – | 7.98 | 44.6
AGACGGAUCCGCGGUCGAUGCUAACUAGAAGGGCAGGUCACAUGAGGAUCACCCAUGUAGUAUAUGUAGGAUAUAGGAAGCGUU | 75 | 15.8 | – | –
AGAGCCUCGUGAGGAUAUACAUGAGGAUCACCCAUGUAAAUGGAAGAACGGAGGAAACUCCGAAUGUAGAAGGCACGAGGCUCA | – | – | 149 | 1240
AGAGGUCGCACAGGAUAUCAUACAUGAGGAUCACCCAUGUCAGAAAACAAAUGAGAAGGGUGCGCGUUAAUCGCUUGUGAAGAA | 16.7 | 4.8 | – | –
AGAGUUUCGUUGUGACCCAUUCACAUGAGGAUCACCCAUGUAGAGGAUAUAGGUCACCACGGUACCUAGAAGGCUACAGGUGUG | – | – | 13.4 | 15.5
AGAUAACACCAGAAGGACAUGAGGAUCACCCAUGUAGGAUAUGGGCAUCACUCGAGAAAGAAACGACCAAAUGGACACGCGGUC | 80.1 | 9.46 | – | –
AGAUAACACCAGAAGGACAUGAGGAUCACCCAUGUAGGAUAUGGGCAUCACUCGAGAAAGAAACGACCGAAAGGACACGCGGUC | 155 | 13 | – | –
AGAUAGUGCAGAGGAUAUCUUAAUAGAAAGAAUAGAGAAGGCUGACAUGAGGAUCACCCAUGUGAUGUCUUGAGACUACAUGGU | – | – | 48.4 | 336
AGAUAUAACUCAGGAUAUCAGCAUGGGUAGAUCACAUGAGGAUCACCCAUGUGCAUGUCCCGGCAUGAGAAGGGAGUAACGCAA | 43.2 | 52.2 | – | –
